From ChEMBL document CHEMBL4396869, “Design and Synthesis of Selective Phosphodiesterase 4D (PDE4D) Allosteric Inhibitors for the Treatment of Fragile X Syndrome and Other Brain Disorders” (J Med Chem, 2019)
pIC50: −log10 of the molar value. Active and inactive are the calls of the source. The calls are words filed in the database; no cut-off is given here.

Tests used:
[1] = (§1) Inhibition of recombinant human wild-type His6-tagged PDE4D7 UCR1 domain (S129 residues) expressed in baculovirus infected Sf9 insect cells using cAMP as substrate preincubated for 5 to 10 mins followed by substrate addition and measured for 10 mins by yeast myokinase/pyruvate kinase/lactate dehydrogenase-coupled fluorescence assay
[2] = biological target: 3',5'-cyclic-AMP phosphodiesterase 4B (Homo sapiens, UniProt Q07343, S133D); test: as §1, with “human” for “human wild-type”, “PDE4B1” for “PDE4D7”, “S133D mutant” for “domain (S129 residues)”
Sequence of 3',5'-cyclic-AMP phosphodiesterase 4B (Q07343 whole entry S133D): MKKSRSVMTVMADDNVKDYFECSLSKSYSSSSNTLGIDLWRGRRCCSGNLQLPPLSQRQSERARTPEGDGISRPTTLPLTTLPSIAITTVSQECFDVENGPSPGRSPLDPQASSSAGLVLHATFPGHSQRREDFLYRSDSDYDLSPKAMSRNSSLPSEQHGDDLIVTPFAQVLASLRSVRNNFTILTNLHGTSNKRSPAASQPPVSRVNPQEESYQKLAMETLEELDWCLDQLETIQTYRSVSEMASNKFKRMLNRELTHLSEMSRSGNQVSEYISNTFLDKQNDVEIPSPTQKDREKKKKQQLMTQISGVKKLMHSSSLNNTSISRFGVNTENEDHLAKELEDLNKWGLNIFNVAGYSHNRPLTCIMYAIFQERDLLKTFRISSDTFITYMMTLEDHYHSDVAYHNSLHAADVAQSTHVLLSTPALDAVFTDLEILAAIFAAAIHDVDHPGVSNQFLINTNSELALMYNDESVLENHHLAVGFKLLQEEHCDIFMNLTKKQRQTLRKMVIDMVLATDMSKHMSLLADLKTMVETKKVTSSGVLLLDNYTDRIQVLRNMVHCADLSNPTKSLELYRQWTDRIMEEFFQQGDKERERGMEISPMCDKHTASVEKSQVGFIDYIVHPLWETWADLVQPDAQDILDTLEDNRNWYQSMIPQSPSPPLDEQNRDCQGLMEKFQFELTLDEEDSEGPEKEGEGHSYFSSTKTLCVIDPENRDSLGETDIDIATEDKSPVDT

[3] = as §1, with “human” for “human wild-type”, “S129D mutant” for “domain (S129 residues)”
Mus musculus [4] = test: Memory enhancement effect in ICR mouse assessed as improvement in novel object discrimination at 3 to 30 mg/kg, po administered via gavage measured for 5 mins by open field test; format: functional, organism-based
Outline: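 Male ICR mice (25–30 g), dosed by oral gavage in 5% DMSO, 5% Solutol in PBS. Three phases in an open field box: 10 min habituation on day 1, 5 min training with identical objects on day 2, 5 min test with familiar and novel objects on day 3 (24 h delay). Exploration times recorded; discrimination index d2 = (b − a)/(a + b).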

[5] = Stability in mouse liver microsomes assessed as parent compound remaining at 1 uM measured after 30 mins by LC-MS/MS analysis; format: ADME, Microsome; details: read-out: Stability
Outline: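 Liver microsome stability run by a contract lab using standard protocols. Parent compound remaining measured after 30 min incubation.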

[6] = Protein binding in human plasma; format: ADME, cell-free
[7] = Protein binding in dog plasma; format: ADME, cell-free, Canis lupus familiaris; details: read-out: PPB
[8] = Protein binding in rat plasma; format: ADME, cell-free; details: read-out: PPB
[9] = Protein binding in mouse plasma; format: ADME, cell-free; details: read-out: PPB
Cytochrome P450 3A4 = Cytochrome P450 3A4 (Homo sapiens, UniProt P08684); test: Inhibition of CYP3A4 (unknown origin) by fluorescence-based assay; format: ADME
Sequence of Cytochrome P450 3A4 (P08684 whole entry): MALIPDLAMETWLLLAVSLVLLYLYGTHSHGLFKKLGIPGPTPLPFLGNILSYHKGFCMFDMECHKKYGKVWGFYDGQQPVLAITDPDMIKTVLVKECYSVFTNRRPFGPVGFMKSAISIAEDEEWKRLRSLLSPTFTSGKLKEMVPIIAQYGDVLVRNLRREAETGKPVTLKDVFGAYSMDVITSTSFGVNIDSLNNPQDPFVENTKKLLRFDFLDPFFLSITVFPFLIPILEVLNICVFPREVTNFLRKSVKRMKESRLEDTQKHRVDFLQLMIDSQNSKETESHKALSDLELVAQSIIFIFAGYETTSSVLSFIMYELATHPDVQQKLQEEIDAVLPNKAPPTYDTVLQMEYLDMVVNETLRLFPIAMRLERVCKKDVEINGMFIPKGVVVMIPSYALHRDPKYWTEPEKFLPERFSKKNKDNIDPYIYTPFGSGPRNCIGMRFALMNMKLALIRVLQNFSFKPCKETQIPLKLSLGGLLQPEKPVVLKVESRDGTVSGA
Outline: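 CYP inhibition run with a fluorescent substrate by a contract laboratory under standard protocols; IC50 reported.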

[10] = as §1, with “human” for “human wild-type”, “S129D mutant” for “domain (S129 residues)”, “assay relative to control” for “assay”
[11] = Aqueous kinetic solubility of the compound in pH 7.4 PBS buffer at 100 uM measured after 1 hr; format: physicochemical; details: pH 7.4, 1 h
Homo sapiens [12] = species: Homo sapiens; test: Selectivity ratio of IC50 for recombinant human wild-type His6-tagged PDE4D7 UCR1 domain (S129 residues) expressed in baculovirus infected Sf9 insect cells to IC50 for recombinant human His6-tagged PDE4D7 UCR1 S129D mutant expressed in baculovirus infected Sf9 insect cells
Homo sapiens [13] = species: Homo sapiens; test: Selectivity ratio of IC50 for recombinant human His6-tagged PDE4B1 UCR1 S133D mutant expressed in baculovirus infected Sf9 insect cells to IC50 for recombinant human His6-tagged PDE4D7 UCR1 S129D mutant expressed in baculovirus infected Sf9 insect cells
Mus musculus [14] = test: Memory enhancement effect in ICR mouse assessed as improvement in novel object discrimination at 0.1 mg/kg, ip […] measured for 5 mins by open field test; format: functional, organism-based
Outline: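 Male ICR mice (25–30 g) in open field box; habituation 10 min day 1, training with two identical objects 5 min day 2, test with familiar and novel object 5 min day 3 (24 h delay). Exploration times recorded; discrimination index d2 = (b − a)/(a + b). Oral dosing in 5% DMSO, 5% Solutol in PBS; rolipram given parenterally.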

Mus musculus [15] = test: Induction of emesis in ICR mouse assessed as reduction in ketamine/xylazine-induced duration of anesthesia at 0.1 mg/kg, ip pretreated for 15 mins followed by ketamine/xylazine addition; format: organism-based; details: in vivo
Outline: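 Male ICR mice, 25–30 g. Test agents given by oral gavage in 5% DMSO, 5% Solutol in PBS, or rolipram IP; ketamine (80 mg/kg) plus xylazine (10 mg/kg) IP given 30 min after PO or 15 min after IP dosing. Endpoint: time from loss to return of righting reflex.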

## CCc1cc(Cc2ccc(CC(=O)NCCO)cc2)nc(-c2cccc(Cl)c2)n1
[1]
  pIC50: 6.05
[2]
  pIC50: 6.89
[3]
  pIC50: 9.10
Mus musculus [4]
  Activity: Active
[5]
  remaining at 0.5 h, 1 µM: 36%
[6]
  PPB: 99.6 to 99.8%
[7]
  fraction unbound: 0.002 to 0.004
[8]
  fraction unbound: 0.002 to 0.004
[9]
  fraction unbound: 0.002 to 0.004
Cytochrome P450 3A4
  pIC50: 5.51
[10]
  Imax: 88%
[11]
  Kinetic_solubility: 29 µM

## OCCc1ccc(Nc2cc(-c3cccc(Cl)c3)nc3c2CCC3)cc1
Homo sapiens [12]
  Ratio IC50: 226
[1]
  pIC50: 5.68
Homo sapiens [13]
  Ratio IC50: 60
[2]
  pIC50: 6.25
[3]
  pIC50: 8.05

## CCc1cc(Oc2ccc(CC(N)=O)cc2)nc(-c2cccc(Cl)c2)n1
[1]
  pIC50: 5.61
[2]
  pIC50: 6.02
[3]
  pIC50: 7.46

## OCCc1cccc(Nc2cc(-c3cccc(Cl)c3)nc3c2CCC3)c1
[1]
  pIC50: 5.20
[2]
  pIC50: 5.85
[3]
  pIC50: 6.65

## CCc1nc(Nc2ccc(CCCO)cc2)nc(-c2cccc(Cl)c2)n1
[1]
  pIC50: 7.57
[2]
  pIC50: 7.96
[3]
  pIC50: 9.70

## CCc1nc(Nc2ccc(CO)cc2)nc(-c2cccc(Cl)c2)n1
[1]
  pIC50: 6.45
[2]
  pIC50: 6.98
[3]
  pIC50: 7.92

## CN(C)C(=O)Cc1ccc(Nc2cc(-c3cccc(Cl)c3)nc3c2CCC3)cc1
[1]
  pIC50: 6.04
[2]
  pIC50: 6.45
[3]
  pIC50: 7.29

## CCc1nc(Nc2ccc(C(=O)O)cc2)nc(-c2cccc(Cl)c2)n1
Homo sapiens [12]
  Ratio IC50: 2
[1]
  pIC50: 6.32
Homo sapiens [13]
  Ratio IC50: 1
[2]
  pIC50: 6.62
[3]
  pIC50: 6.67

## CCc1nc(Nc2ccc(CC(N)=O)cc2)nc(-c2cccc(Cl)c2)n1
Homo sapiens [12]
  Ratio IC50: 41
[1]
  pIC50: 6.69
Homo sapiens [13]
  Ratio IC50: 10
[2]
  pIC50: 7.32
[3]
  pIC50: 8.30

## NC(=O)Cc1ccc(S(=O)(=O)c2cc(-c3cccc(Cl)c3)nc3c2CCC3)cc1
[2]
  pIC50: 5.42
[3]
  pIC50: 6.32

## CCc1nc(Nc2ccc(C(N)=O)cc2)nc(-c2cccc(Cl)c2)n1
Homo sapiens [12]
  Ratio IC50: 11
[1]
  pIC50: 6.60
Homo sapiens [13]
  Ratio IC50: 2
[2]
  pIC50: 7.36
[3]
  pIC50: 7.66

## NC(=O)Cc1ccc(Nc2cc(-c3cccc(Cl)c3)nc3c2CCC3)cc1
Homo sapiens [12]
  Ratio IC50: 40
[1]
  pIC50: 5.78
Homo sapiens [13]
  Ratio IC50: 3
[2]
  pIC50: 6.87
[3]
  pIC50: 7.38

## CCc1cc(Cc2ccc(CCO)cc2)nc(-c2cccc(Cl)c2)n1
[1]
  pIC50: 6.27
[2]
  pIC50: 6.23
[3]
  pIC50: 8.70

## COc1ccc(C2CNC(=O)C2)cc1OC1CCCC1 (stereo not drawn) [ROLIPRAM]
Mus musculus [14]
  Activity: Active
Mus musculus [15]
  Activity: Toxic

## CN(c1ccc(CC(N)=O)cc1)c1cc(-c2cccc(Cl)c2)nc2c1CCC2
[2]
  pIC50: 5.48
[3]
  pIC50: 6.13

## CCc1cc(Nc2ccc(CC(N)=O)cc2)nc(-c2cccc(Cl)c2)n1
Homo sapiens [12]
  Ratio IC50: 56
[1]
  pIC50: 6.84
Homo sapiens [13]
  Ratio IC50: 17
[2]
  pIC50: 7.37
[3]
  pIC50: 8.59

## CCc1nc(Nc2ccc(C(C)C(=O)O)cc2)nc(-c2cccc(Cl)c2)n1 (stereo not drawn)
[1]
  pIC50: < 5.00
Homo sapiens [13]
  Ratio IC50: 11
[2]
  pIC50: 5.96
[3]
  pIC50: 7.02

## CCc1nc(Nc2ccc(CC(=O)O)cc2)nc(-c2cccc(Cl)c2)n1
Homo sapiens [12]
  Ratio IC50: 6
[1]
  pIC50: 5.39
Homo sapiens [13]
  Ratio IC50: 1
[2]
  pIC50: 6.11
[3]
  pIC50: 6.17

## CNC(=O)Cc1ccc(Nc2cc(-c3cccc(Cl)c3)nc3c2CCC3)cc1
[1]
  pIC50: 5.70
[2]
  pIC50: 7.01
[3]
  pIC50: 6.88

## CCc1nc(Nc2ccc(CCO)cc2)nc(-c2cccc(Cl)c2)n1
Homo sapiens [12]
  Ratio IC50: 204
[1]
  pIC50: 6.99
Homo sapiens [13]
  Ratio IC50: 48
[2]
  pIC50: 7.62
[3]
  pIC50: 9.30

## NC(=O)CCc1ccc(Nc2cc(-c3cccc(Cl)c3)nc3c2CCC3)cc1
[1]
  pIC50: 5.89
[2]
  pIC50: 6.78
[3]
  pIC50: 7.46

## NC(=O)Cc1ccc(Cc2cc(-c3cccc(Cl)c3)nc3c2CCC3)cc1
[1]
  pIC50: 6.09
[2]
  pIC50: 6.86
[3]
  pIC50: 8.07

## CCc1cc(Oc2ccc(CCO)cc2)nc(-c2cccc(Cl)c2)n1
[1]
  pIC50: 6.60
[2]
  pIC50: 7.24
[3]
  pIC50: 8.74

## O=C(O)Cc1ccc(Nc2cc(-c3cccc(Cl)c3)nc3c2CCC3)cc1
Homo sapiens [13]
  Ratio IC50: 1
[2]
  pIC50: 5.78
[3]
  pIC50: 5.93

## CCc1cc(Nc2ccc(CCO)cc2)nc(-c2cccc(Cl)c2)n1
[1]
  pIC50: 6.83
[2]
  pIC50: 7.24
[3]
  pIC50: 8.96
